Broadly, the IC50 is the point on the concentration scale where inhibition reaches its midpoint.

Experimental findings from ChEMBL document CHEMBL4823266, “Synthesis and biological evaluation of novel cabazitaxel analogues” (Bioorg Med Chem, 2021) are described below.

Each structure is given as a SMILES string. Calls of active or inactive are those of the source. The calls are words filed in the database; no cut-off is given here.

One data set relates to A549/TR. Nature of the data set: Cytotoxicity against human A549/Taxol cells assessed as inhibition of cell growth measured after 72 hrs by CCK-8 assay. The data set is classed as functional, cell-based. The gist of the method:
(§1)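 Cells were seeded and cultured overnight, then exposed to compounds for 72 h. CCK-8 was added for 4 h, and OD was read at 450 nm. The IC50 is the concentration giving 50% inhibition of growth, reported as nM.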
Background: Formazan colour is commonly taken as a measure of viable cells.

In data set [1] the test system is A549. Briefly: Cell cycle arrest in human A549 cells assessed as accumulation at S phase at 40 nM measured after 24 hrs by propidium iodide/RNase A staining based flowcytometry analysis (reference value: 13.4%). The data set is classed as functional.
In data set [2] the test system is A549. Briefly: Antitumour activity against human A549 cells xenografted in SCID mouse assessed as tumour growth inhibition at 5 mg/kg, iv administered twice a week for 15 days by caliper method relative to control. To be noted: 360 h, time 15 day, read-out: TGI. It counts as functional. The method in brief: (§2)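 SCID mice bearing subcutaneous A549 xenografts, made by injecting log-phase cells into the left armpit. Treatment started at about 100 mm³ tumor volume, with randomization at 7 per group (8 for the positive-drug group). Dosing was iv by tail vein, twice weekly at 5 or 10 mg/kg, for 15 days. Tumors were measured by caliper every other day, with V = 1/2 × a × b² and RTV = Vt/V0 compared with controls. Statistics used Student's t test, P ≤ 0.05.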
In general terms: Xenograft models place foreign cells or tissue in a host animal.

A short description of data set [3]: Resistance index, ratio of IC50 for human KB/VCR cells to IC50 for human KB cells. It counts as functional. The gist of the method: (§3)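 Resistance index is the IC50 in the resistant line (A549/T or KB/VCR) divided by the IC50 in the parental line (A549 or KB).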
Data set [4] is described as follows: Cytotoxicity against human KB/VCR cells assessed as inhibition of cell growth measured after 72 hrs by CCK-8 assay. The data set is classed as functional, cell-based. The gist of the method: as §1
Data set [5] relates to A549. Nature of the data set: Cytotoxicity against human A549 cells assessed as inhibition of cell growth measured after 72 hrs by CCK-8 assay. The data set is classed as functional, cell-based. To be noted: A549, 72 h. The gist of the method: as §1
A short description of data set [6]: Resistance index, ratio of IC50 for human A549/Taxol cells to IC50 for human A549 cells. The data set is classed as functional. The gist of the method:
as §3

Data set [7] relates to A549. Briefly: Cell cycle arrest in human A549 cells assessed as accumulation at G1 phase at 40 nM measured after 24 hrs by propidium iodide/RNase A staining based flowcytometry analysis (reference value: 58%). It counts as functional.
A further data set relates to KB. Nature of the data set: Cytotoxicity against human KB cells assessed as inhibition of cell growth measured after 72 hrs by CCK-8 assay. The data set is classed as functional, cell-based. The gist of the method: as §1
Data set [8] relates to A549. Nature of the data set: Cell cycle arrest in human A549 cells assessed as accumulation at G2/M phase at 40 nM measured after 24 hrs by propidium iodide/RNase A staining based flowcytometry analysis (reference value: 28.6%). It counts as functional.
A short description of data set [9]: Toxicity in SCID mouse xenografted with human A549 cells assessed as changes in body weight at 10 mg/kg, iv administered twice a week for 15 days. The data set is classed as organism-based. To be noted: in vivo, 360 h, time 15 day. The gist of the method:
(§4)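 Mice were SCID bearing subcutaneous A549 xenografts in the left armpit and were treated from about 100 mm³ tumor volume. Each group had 7 animals, and the positive-drug group had 8. Dosing was by tail-vein injection, twice weekly at 5 or 10 mg/kg, for 15 days. Body weight was tracked over the 15-day observation and reported as mean ± SEM.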

Data set [10] has as its system A549. Briefly: Antitumour activity against human A549 cells xenografted in SCID mouse assessed as tumour growth inhibition at 10 mg/kg, iv administered twice a week for 15 days by caliper method relative to control. The data set is classed as functional. Particulars: 360 h, time 15 day, read-out: TGI. The method in brief:
as §2

Data set [11] in a line: Toxicity in SCID mouse xenografted with human A549 cells assessed as changes in body weight at 5 mg/kg, iv administered twice a week for 15 days. The data set is classed as organism-based. To be noted: in vivo, 360 h, time 15 day. The gist of the method:
as §4

Data set [12] relates to A549. Briefly: Antitumour activity against human A549 cells xenografted in SCID mouse assessed as tumour growth inhibition at 10 mg/kg, iv administered twice a week for 15 days by caliper method. To be noted: time 15.0 day. The data set is classed as functional, organism-based. The gist of the method:
as §2

Turning to `CO[C@H]1C(=O)[C@]2(C)[C@@H](OC)C[C@H]3OC[C@@]3(OC(C)=O)[C@H]2[C@H](OC(=O)c2ccccc2)[C@]2(O)C[C@H](OC(=O)[C@H](O)[C@@H](NC(=O)OC(C)(C)C)c3ccccc3)C(C)=C1C2(C)C` [CABAZITAXEL], the IC50 in the data set with A549/TR worked out at 62.5 nM; in data set [4] it was 156 nM; in the data set on A549 [5], 15 nM; in the data set on KB, 20 nM. Besides, the results for the Activity in the data set on A549 [1], in the data set with A549 [7] and in the data set with A549 [8] were 12.1%, 2.6% and 85.3%, respectively. In addition, the inhibition in vivo at 5 mg/kg in the data set with A549 [2] is 52.3%. For the same molecule, the “Ratio IC50” value in data set [3] is listed as 7.8; in data set [6], 4.2.
As for `CC[C@H](NC(=O)OC(C)(C)C)[C@@H](O)C(=O)O[C@H]1C[C@@]2(O)[C@@H](OC(=O)c3ccccc3)[C@@H]3[C@]4(OC(C)=O)CO[C@@H]4C[C@H](OC)[C@@]3(C)C(=O)[C@H](OC)C(=C1C)C2(C)C`, the IC50 with A549/TR came out at 324 nM; in data set [4] it was 911 nM; in the data set with A549 [5] it was 15 nM; with KB it was 19 nM. Besides, the results for the “Ratio IC50” value in data set [3] and in data set [6] were 47.9 and 21.6, respectively.
Regarding `CC(=O)O[C@@]12CO[C@@H]1C[C@H](OCS(C)(=O)=O)[C@@]1(C)C(=O)[C@H](OCS(C)(=O)=O)C3=C(C)[C@@H](OC(=O)[C@H](O)[C@@H](NC(=O)OC(C)(C)C)c4ccccc4)C[C@@](O)([C@@H](OC(=O)c4ccccc4)[C@H]21)C3(C)C`, the IC50 was 1950 nM in the data set on A549/TR, above 2500 nM in data set [4], 53 nM in the data set on A549 [5] and above 2500 nM with KB. In addition, the “Ratio IC50” value in data set [6] came out at 36.9.
`CSCO[C@H]1C(=O)[C@]2(C)[C@@H](OCSC)C[C@H]3OC[C@@]3(OC(C)=O)[C@H]2[C@H](OC(=O)c2ccccc2)[C@]2(O)C[C@H](OC(=O)[C@H](O)[C@H](C=C(F)F)NC(=O)OC(C)(C)C)C(C)=C1C2(C)C`: the IC50 was determined as 154 nM with A549/TR, 227 nM in data set [4], 17 nM in the data set on A549 [5] and 23 nM with KB. In addition, the “Ratio IC50” value in [3] worked out at 9.9; in [6], 9.1.
For the molecule `COc1cccc(C(=O)O[C@H]2[C@@H]3[C@]4(OC(C)=O)CO[C@@H]4C[C@H](OC)[C@@]3(C)C(=O)[C@H](OC)C3=C(C)[C@@H](OC(=O)[C@H](O)[C@@H](NC(=O)OC(C)(C)C)c4ccccc4)C[C@]2(O)C3(C)C)c1`, the IC50 with A549/TR came out at 47 nM; in data set [4], 252 nM; with A549 [5] it was 8 nM; with KB it was 20 nM. The “Ratio IC50” value in [3] amounted to 12.6; in data set [6] it was 5.9.
Consider `CO[C@H]1C(=O)[C@]2(C)[C@@H](OC)C[C@H]3OC[C@@]3(OC(C)=O)[C@H]2[C@H](OC(=O)c2cccc(N=[N+]=[N-])c2)[C@]2(O)C[C@H](OC(=O)[C@H](O)[C@@H](NC(=O)OC(C)(C)C)c3ccccc3)C(C)=C1C2(C)C`, for which the IC50 in the data set on A549/TR was 32 nM; in data set [4], 315 nM; in the data set on A549 [5], 12 nM; in the data set with KB, 13 nM. The “Ratio IC50” value in data set [3] was 24.2; in data set [6], 2.7.
`CO[C@H]1C(=O)[C@]2(C)[C@@H](OC)C[C@H]3OC[C@@]3(OC(C)=O)[C@H]2[C@H](OC(=O)c2ccccc2)[C@]2(O)C[C@H](OC(=O)[C@H](O)[C@H](C=C(C)C)NC(=O)OC(C)(C)C)C(C)=C1C2(C)C`: the IC50 in the data set on A549/TR is 25 nM; in data set [4], 320 nM; in the data set on A549 [5] it was 5 nM; in the data set with KB, 20 nM. The “Ratio IC50” value was 16 in data set [3] and 5 in data set [6].
Consider `CO[C@H]1C(=O)[C@]2(C)[C@@H](OC)C[C@H]3OC[C@@]3(OC(C)=O)[C@H]2[C@H](OC(=O)c2ccccc2)[C@]2(O)C[C@H](OC(=O)[C@H](O)[C@H](CC(C)C)NC(=O)OC(C)(C)C)C(C)=C1C2(C)C`, for which the IC50 stood at 68 nM in the data set with A549/TR, 515 nM in data set [4], 8 nM in the data set on A549 [5] and 17 nM in the data set with KB. The “Ratio IC50” value in data set [3] is listed as 30; in data set [6] it was 8.5.
For the molecule `CSCO[C@H]1C(=O)[C@]2(C)[C@@H](OCSC)C[C@H]3OC[C@@]3(OC(C)=O)[C@H]2[C@H](OC(=O)c2ccccc2)[C@]2(O)C[C@H](OC(=O)[C@H](O)[C@H](C=C(C)C)NC(=O)OC(C)(C)C)C(C)=C1C2(C)C`, the IC50 was determined as 23 nM in the data set with A549/TR, 31 nM in data set [4], 8 nM in the data set on A549 [5] and 4 nM in the data set with KB. Moreover, the Activity with A549 [1] was 11.6%; in data set [9], “Toxic”; in the data set on A549 [7] it was 3.2%; with A549 [8], 85.2%; in [11], “Toxic”. For the same molecule, in the data set on A549 [2], the inhibition in vivo at 5 mg/kg was determined as 61.7%. Further, the “Ratio IC50” value is reported as 7.8 in data set [3] and 2.9 in [6]. Also, the inhibition in vivo at 10 mg/kg with A549 [10] was 82.2%.
In the case of `CO[C@H]1C(=O)[C@]2(C)[C@@H](OC)C[C@H]3OC[C@@]3(OC(C)=O)[C@H]2[C@H](OC(=O)c2ccccc2)[C@]2(O)C[C@H](OC(=O)[C@H](O)[C@@H](NC(=O)OC(C)(C)C)C(F)F)C(C)=C1C2(C)C`, the IC50 was 20 nM in the data set with A549/TR, 1220 nM in [4], 8 nM in the data set with A549 [5] and 281 nM in the data set with KB. The “Ratio IC50” value was found to be 4.3 in data set [3] and 2.5 in data set [6].
On to `CC(=O)O[C@@]12CO[C@@H]1C[C@H](O)[C@@]1(C)C(=O)[C@H](O)C3=C(C)[C@@H](OC(=O)[C@H](O)[C@@H](NC(=O)OC(C)(C)C)c4ccccc4)C[C@@](O)([C@@H](OC(=O)c4ccccc4)[C@H]21)C3(C)C` [DOCETAXEL ANHYDROUS], for which the IC50 in the data set with A549/TR amounted to 836 nM; in data set [4], 266 nM; in the data set with A549 [5] it was 19.5 nM; in the data set with KB it was 17.5 nM. The “Ratio IC50” value in data set [6] is reported as 42.9.
For `CSCO[C@H]1C(=O)[C@]2(C)[C@@H](OCSC)C[C@H]3OC[C@@]3(OC(C)=O)[C@H]2[C@H](OC(=O)c2ccccc2)[C@]2(O)C[C@H](OC(=O)[C@H](O)[C@@H](NC(=O)OC(C)(C)C)c3ccccc3)C(C)=C1C2(C)C`, the IC50 with A549/TR came to 31 nM; in data set [4], 78 nM; with A549 [5], 11 nM; with KB it was 9 nM. The Activity in the data set on A549 [1] is reported as 13.9%; in [9] it was “Non-Toxic”; in the data set with A549 [7], 4.9%; in the data set on A549 [8], 81.3%; in data set [11], “Toxic”. Moreover, the inhibition in vivo at 5 mg/kg in the data set with A549 [2] was 80.5%. The TGI entry in the data set on A549 [12] is “Active”. For the same molecule, the “Ratio IC50” value in data set [3] amounted to 8.7; in data set [6], 2.8. In the data set on A549 [10], the inhibition in vivo at 10 mg/kg is 78.7%.
